Results pooled from the literature.
KIT autoinhibited: Mast/stem cell growth factor receptor Kit, autoinhibited (KIT, Homo sapiens, UniProt P10721)
KIT T670I/V559D: Mast/stem cell growth factor receptor Kit (KIT, Homo sapiens, UniProt P10721, T670I/V559D)
KIT: Mast/stem cell growth factor receptor Kit (KIT, Homo sapiens, UniProt P10721)
KIT A829P: Mast/stem cell growth factor receptor Kit (KIT, Homo sapiens, UniProt P10721, A829P)
KIT D816H: Mast/stem cell growth factor receptor Kit (KIT, Homo sapiens, UniProt P10721, D816H)

N#Cc1ccccc1CSc1nnc2c(n1)[nH]c1ccccc12  remaining binding (Mast/stem cell growth factor receptor Kit (KIT, Homo sapiens, UniProt P10721, D816V); binding, competition with immobilised ligand; 10 µM): 75%
c1cncc(-c2cccc(Nc3nccc(NC4CCCCC4)n3)c2)c1  remaining binding (KIT autoinhibited; binding, competition with immobilised ligand; 10 µM): 43%
C[C@@H]1CN(c2cc(-c3n[nH]c4ccc(OC5(C)CC5)cc34)ncn2)C[C@H](C)O1  remaining binding (KIT T670I/V559D; cell-free assay, competition with immobilised ligand; 0.1 µM): 95%
COc1ccnn2ncc(-c3ccnc(N(C)C)n3)c12  remaining binding (KIT; binding; 1 µM): 100%
O=C(NCc1ncc(C(F)(F)F)cc1Cl)c1ccc2c(c1)C1(CCS(=O)(=O)CC1)[C@H](C1CC1)N2S(=O)(=O)c1ccc(F)cc1  remaining binding (KIT; cell-free assay, competition with immobilised ligand; 1 µM): 100%
CN(c1nccc(-c2cnn3ncccc23)n1)C1CC1  remaining binding (Mast/stem cell growth factor receptor Kit (KIT, Homo sapiens, UniProt P10721, V559D); binding; 1 µM): 100%
O=C(Nc1c[nH]nc1C(=O)NC1CCNCC1)c1cc(F)cc(F)c1  remaining binding (KIT; binding, competition with immobilised ligand; 1 µM): 100%
O=C(c1ccc(Nc2nccc(-c3cc4ccccc4s3)n2)cc1)N1CCC(N2CCCC2)CC1  remaining binding (KIT T670I/V559D; binding, competition with immobilised ligand; 1 µM): 24%
Cn1nc(C(=O)NCc2ccc(C(=O)O)cc2)cc1-c1ccc2[nH]ccc2c1  remaining binding (KIT A829P; cell-free assay, competition with immobilised ligand; 0.1 µM): 72%
CCN1CCN(Cc2ccc(C(=O)Nc3ccc(C)c(Oc4ccc5c(c4)CC(=O)N5)c3)cc2C(F)(F)F)CC1  remaining binding (KIT autoinhibited; binding, competition with immobilised ligand; 1 µM): 100%
Cc1cnn2ncc(-c3ccnc(N(C)C)n3)c2c1  remaining binding (KIT autoinhibited; binding; 1 µM): 95%
O=C(c1ccc(Nc2ncc(Cl)c(-c3cc4ccccc4s3)n2)cc1)N1CCC(N2CCCC2)CC1  remaining binding (KIT D816H; binding, competition with immobilised ligand; 1 µM): 22%
CNC(=O)[C@@H]1CC[C@@H](n2c(-c3ccc4cnccc4c3)nc3ccc(C(=O)NCc4cccc(C(N)=O)c4)cc32)C1  remaining binding (KIT autoinhibited; binding, competition with immobilised ligand; 1 µM): 100%
CN(C)c1nccc(-c2cnn3ncccc23)n1  remaining binding (KIT autoinhibited; binding; 1 µM): 88%
O=c1nc(-c2ccccn2)sc2ccccc12  remaining binding (Mast/stem cell growth factor receptor Kit (KIT, Homo sapiens, UniProt P10721, V559D/V654A); binding, competition with immobilised ligand; 1 µM): 100%
CN1CCN(c2ccc(Nc3nccc(-c4ccccc4)n3)cc2C(F)(F)F)CC1  remaining binding (KIT T670I/V559D; binding; 10 µM): 0.15%
COc1ccc2c(c1)O[C@H](c1ccc(OC)c(OC)c1)C[C@@H]2NC(=O)C1(c2ccc3c(c2)OC(F)(F)O3)CC1  remaining binding (KIT; cell-free assay, competition with immobilised ligand; 1 µM): 100%
COc1cnc(Nc2cccc(S(N)(=O)=O)c2)nc1N1CCN(c2ccccc2)CC1  remaining binding (KIT A829P; binding, competition with immobilised ligand; 1 µM): 65%
c1cnn2ncc(-c3ccnc(N4CCC45COC5)n3)c2c1  remaining binding (KIT; binding; 1 µM): 90%
O=C(NCCCN1CCOCC1)c1ccc(Nc2nccc(-c3cc4ccccc4s3)n2)cc1  remaining binding (KIT D816H; binding, competition with immobilised ligand; 1 µM): 20%
C[C@H]1CCN(c2nccc(-c3cnn4ncccc34)n2)C1  remaining binding (KIT autoinhibited; binding; 1 µM): 73%
C[C@@H]1CN(c2cc(-c3nn(C)c4ccc(OC5(C)CC5)cc34)ncn2)C[C@H](C)O1  remaining binding (KIT autoinhibited; cell-free assay, competition with immobilised ligand; 1 µM): 97%
CN(C)c1ncc(F)c(-c2cnn3ncccc23)n1  remaining binding (KIT autoinhibited; binding; 1 µM): 73%
CC(=O)N1CCC(c2ccc(C(=O)NC(=N)N)cc2C(F)(F)F)CC1  remaining binding (KIT T670I/V559D; cell-free assay, competition with immobilised ligand; 1 µM): 100%
